Assay results: PubChem BioAssay
The source made the active and inactive calls.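 How the source made its calls, unless noted: active means visually confirmed hit in the image check and inhibition above 20%; inconclusive means visually confirmed hit but inhibition not above 20%; inactive means no visual hit in the image check.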

Legend:
[1] = inhibitors of TNFa-induced NFkB p65 translocation, primary screen, imaging, HUVEC, MLSMR starter and 10KST1 sets (AID 438;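 active means inhibition above 20% together with a positive visual image hit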;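 further: compound added about 3h40 before a 20 min TNFalpha stimulation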;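 on inhibition: signal is the nuclear over cytoplasmic p65 intensity ratio per well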); conditions: HUVEC TNFa-induced p65 nuclear translocation; cell count: measured here: nuclei count (cytotoxicity indicator), at 2.08 µM; inhibition: at 2 µM, stronger effect = higher value, 0% TNFa-plus-vehicle, 100% no-TNFa wells
[2] = inhibitors of mutant huntingtin aggregation, primary screen, imaging, exon1htt(103Q)mCFP cells, high-content imaging (AID 483;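 active means visual image review flags a hit and inhibition of aggregation exceeds 20%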;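 further: compound exposure lasted 3 days before fixation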;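 on nuclei count: percent of the per-plate median nuclei count of sample wells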); conditions: exon1htt(103Q)mCFP cell line, aggregate imaging, at 2 µM; inhibition of aggregation: stronger effect = higher value; nuclei count: measured here: cell count, toxicity
[3] = inhibitors of E-selectin induction by TNFa, primary screen, imaging, HUVEC, immunofluorescence, MLSMR starter and 10KST1 sets (AID 487); conditions: HUVEC TNFalpha-induced E-selectin immunofluorescence imaging, at 2 µM; inhibition: stronger effect = higher value; nuclei count: measured here: cell number, toxicity;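 on inhibition: signal is fraction of cell area covered by stained E-selectin grains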;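 on nuclei count: 100% = median nuclei count of all wells on the same plate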
[4] = molecular target: Voltage-gated potassium channel subunit beta-2 (Rattus norvegicus) (UniProt P62483); test: KvBeta enzyme negative modulators, primary screen, biochemical, NADPH fluorescence (AID 622;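 active means fluorescence slope higher than the sample average by over 3 SD, cut at about -0.22 in these data, passing the limit was not always enough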;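 further: slope of raw intensity against log time taken from 70 to 1610 s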); conditions: recombinant KvBeta, 4-cyanobenzaldehyde reduction, at 10 µM, stronger effect = higher value
Chain of Voltage-gated potassium channel subunit beta-2 (Rattus norvegicus) (P62483 whole entry, looked up): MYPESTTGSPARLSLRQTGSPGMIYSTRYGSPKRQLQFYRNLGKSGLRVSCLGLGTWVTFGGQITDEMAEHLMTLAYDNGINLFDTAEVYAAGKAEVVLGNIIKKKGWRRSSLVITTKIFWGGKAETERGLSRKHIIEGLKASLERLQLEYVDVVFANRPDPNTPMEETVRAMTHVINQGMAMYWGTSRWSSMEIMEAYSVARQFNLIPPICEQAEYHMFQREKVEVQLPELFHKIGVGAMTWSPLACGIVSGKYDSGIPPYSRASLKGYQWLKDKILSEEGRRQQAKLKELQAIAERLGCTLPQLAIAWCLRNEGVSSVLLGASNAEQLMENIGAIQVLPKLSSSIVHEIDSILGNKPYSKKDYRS

[5] = molecular target: Voltage-gated potassium channel subunit beta-2 (Rattus norvegicus) (UniProt P62483); test: KvBeta positive modulators, primary screen, biochemical, NADPH fluorescence (AID 623;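 active means NADPH fluorescence slope more negative than the mean of all samples by about 3 SD, 99.7% confidence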;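 further: fluorescence intensity change per second fitted from 20 to 320 s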); conditions: Recombinant KvBeta, NADPH fluorescence decrease slope, 10 min; at 10 µM; stronger effect = lower value
[6] = molecular target: Muscarinic acetylcholine receptor M4 (Homo sapiens) (UniProt P08173); test: compounds altering M4/GIRK thallium flux, either direction, primary screen, M4 allosteric agonist project, cell-based, HEK293 M4/GIRK, BTC-AM (AID 625;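 active means fluorescence slope after compound addition differing from the mean of all tested samples at 99.7% confidence, mostly higher but some lower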;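 further: thallium influx through GIRK channels coupled to M4 in HEK293 cells with BTC-AM dye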); conditions: at 10 µM, actives lie on both sides
Chain of Muscarinic acetylcholine receptor M4 (Homo sapiens) (P08173 whole entry, looked up): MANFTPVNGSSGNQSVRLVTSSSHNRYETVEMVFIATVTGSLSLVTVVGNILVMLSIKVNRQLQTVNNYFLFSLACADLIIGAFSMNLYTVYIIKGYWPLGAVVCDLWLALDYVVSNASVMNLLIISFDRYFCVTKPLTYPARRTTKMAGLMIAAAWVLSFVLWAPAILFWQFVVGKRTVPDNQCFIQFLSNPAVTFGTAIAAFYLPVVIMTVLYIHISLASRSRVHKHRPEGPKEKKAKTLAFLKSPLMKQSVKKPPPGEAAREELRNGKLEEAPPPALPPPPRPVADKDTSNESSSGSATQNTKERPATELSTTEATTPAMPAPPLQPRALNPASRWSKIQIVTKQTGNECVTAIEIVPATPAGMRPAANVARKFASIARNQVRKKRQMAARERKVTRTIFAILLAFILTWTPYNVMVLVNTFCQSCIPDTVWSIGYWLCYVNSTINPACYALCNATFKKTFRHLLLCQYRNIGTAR
Procedure, shortened: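 System: HEK293 cells with M4 receptor and GIRK channels | Incubation: Cells overnight at 37 °C, BTC-AM loading 1 h, reads 2 min total | Technique: Kinetic BTC-AM fluorescence sampled at 1 Hz, 10 s pre-addition baseline | Measure: Post-addition slope, 15–24 s, of baseline-normalized fluorescence | Control set: Carbachol positive, DMSO negative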

[7] = inhibitors of Sendai virus-induced IRF3 signaling, primary screen, TLR/RLR signaling modifier project, cell-based, Sendai virus stimulus, luciferase, 10K MLSCN set (AID 602276;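 active means inhibition at or above 50% at 10 µM; inactive means inhibition below 50%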;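 further: firefly luciferase from ISG56 promoter only with Renilla not read in this screen; 0% = Sendai virus plus DMSO and 100% = medium plus DMSO without virus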); conditions: HEK293 RL24 IRF3 luciferase reporter, at 10 µM, stronger effect = higher value
[8] = inhibitors of poly I:C-induced TLR3 signaling, primary screen, cell-based, poly I:C stimulus, luciferase, 10K MLSCN set (AID 602277;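 active means inhibition of the reporter signal at or above 50%; inactive means inhibition below 50%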); conditions: HEK293-TLR3 RL24 IRF3 luciferase reporter, at 10 µM, stronger effect = higher value

SMILES | cell count [1] | inhibition [1] | inhibition of aggregation [2] | nuclei count [2] [%] | inhibition [3] | nuclei count [3] [%] | fluorescence slope [4] | NADPH fluorescence slope [5] | fluorescence slope [6] | inhibition [7] | inhibition [8]
CCCn1c2ccccc2c2nnc(SCC(=O)Nc3ncccn3)nc21 | 696 | -4.4% (inactive) | -41% (inactive) | 53.5 | -10.4% (inactive) | 98.8 | -0.551 (inactive) | -1.7e-05 (inactive) | 0.00402 (inactive) | 12.2% (inactive) | 21.2% (inactive)
CCOC(=O)c1cccc(NC(=O)CSc2nc3ccccc3c(=O)n2CC)c1 | 360 | 4.2% (inactive) | 7.7% (inactive) | 98.9 | -1.3% (inactive) | 104 | -0.465 (inactive) | 2.3e-05 (inactive) | 0.00728 (inactive) | 9.39% (inactive) | 18.3% (inactive)
COc1cc(OC)cc(C(=O)NCc2n[nH]c(=S)n2-c2ccccc2OC)c1 | 385 | 0% (inactive) | -6.2% (inactive) | 112 | -29.2% (inactive) | 83 | -0.329 (inactive) | -6.5e-05 (inactive) | 0.00633 (inactive) | 7.57% (inactive) | 6.78% (inactive)
CSc1nsc(SCC(=O)N2CCc3ccccc32)n1 | 296 | -3.5% (inactive) | 22.6% (inactive) | 83.6 | -98.3% (inactive) | 112 | -0.451 (inactive) | 1.5e-05 (inactive) | 0.005 (inactive) | 5.46% (inactive) | -2.99% (inactive)
O=C(CN(c1ccc(F)cc1)S(=O)(=O)c1ccc2c(c1)OCCO2)NCC1CCCO1 (centres undefined) | 472 | 0.8% (inactive) | -6.6% (inactive) | 92.4 | -58.6% (inactive) | 107 | -0.453 (inactive) | -4.3e-05 (inactive) | 0.00466 (inactive) | 17% (inactive) | 24.3% (inactive)
COc1ccc(Cc2nn3c(-c4cc(OC)c(OC)c(OC)c4)nnc3s2)cc1 | 552 | 7.6% (inactive) | 17.4% (inactive) | 95.1 | 20.8% (inactive) | 103 | -0.254 (inactive) | -2.7e-05 (inactive) | 0.00585 (inactive) | 14.7% (inactive) | -1.58% (inactive)
CC(C(=O)OCn1nnc2ccccc2c1=O)N1C(=O)c2ccccc2C1=O (centres undefined) | 532 | -15.6% (inactive) | 13.2% (inactive) | 84.6 | 15.7% (inactive) | 76.4 | -0.62 (inactive) | 2e-05 (inactive) | 0.00486 (inactive) | 12.3% (inactive) | 21.1% (inactive)
COc1ccc(C(NC(=O)c2ccco2)c2ccc(OC)c(OC)c2)cc1 (centres undefined) | 373 | 27.4% (active) | -4.2% (inactive) | 104 | -24.8% (inactive) | 114 | -0.326 (inactive) | -6.7e-05 (inactive) | 0.00496 (inactive) | 6.11% (inactive) | 18.1% (inactive)
Cc1ccc(-c2nnn(CC(=O)N(CC(=O)NC3CCCCC3)c3cnc4ccccc4c3)n2)o1 | 300 | -7.6% (inactive) | 27.2% (inactive) | 94.4 | -22.9% (inactive) | 107 | -0.523 (inactive) | -2.2e-06 (inactive) | 0.00469 (inactive) | 21% (inactive) | 24.7% (inactive)
O=c1[nH]c(SCc2cc(=O)n3ccccc3n2)nc2c1CCC2 | 681 | -8.4% (inactive) | -47.8% (inactive) | 87.5 | -123% (inactive) | 106 | -0.381 (inactive) | 2.3e-05 (inactive) | 0.00602 (inactive) | 16.7% (inactive) | 20.7% (inactive)
Cc1sc2ncnc(OCC(=O)N3CCN(S(=O)(=O)c4ccccc4)CC3)c2c1C | 247 | -7.7% (inactive) | 11.8% (inactive) | 90.7 | 16.8% (inactive) | 91.8 | -0.498 (inactive) | 3.8e-05 (inactive) | 0.00565 (inactive) | 16.8% (inactive) | 15.1% (inactive)
CCCOc1ccc(N2C(=O)CC(NCCCN3CCC(C(N)=O)CC3)C2=O)cc1 (centres undefined) | 322 | -0.7% (inactive) | 9.6% (inactive) | 121 | -32% (inactive) | 110 | -0.429 (inactive) | -4.4e-05 (inactive) | 0.00445 (inactive) | 19.4% (inactive) | 19.7% (inactive)
Cc1cc(NC(=O)c2cc(-c3ccco3)on2)n(-c2ccccc2)n1 | 326 | 6.8% (inactive) | 6.4% (inactive) | 105 | -56.3% (inactive) | 121 | -0.466 (inactive) | -2.4e-05 (inactive) | 0.00551 (inactive) | 17.5% (inactive) | 12.9% (inactive)
CCC1(C)Cc2c(C#N)c(N)n(-c3ccccc3)c(=O)c2CO1 (centres undefined) | 531 | -8.6% (inactive) | 13.9% (inactive) | 100 | -59.9% (inactive) | 93.4 | -0.622 (inactive) | 6.4e-05 (inactive) | 0.00509 (inactive) | -3.47% (inactive) | 5.33% (inactive)
